Measurements: PMC3248997 (Bioorganic & medicinal chemistry, 2011)
Read-outs that look alike come from different tables or passages of the source.

Legend:
[1] = intracerebroventricular injection of 10 nmol; cited from earlier work
[2] = cited from earlier work
[3] = system: COX-2 in murine macrophages; settings: unclear which pyrazolone(s) were added; cited from earlier work
[4] = system: COX-2 in primary human leukocytes; settings: unclear which pyrazolone(s) were added; cited from earlier work
[5] = cited from earlier work; remark: listed apart in the source
[6] = system: PGE2 formation in brain tissue from COX-1−/− mice; assay type: biochemical; settings: 0.8 µM; brain tissue from LPS stimulated COX-1−/− mice
[7] = system: COX activity (PGE2 and 6-keto-PGF1α formation) in brain homogenates; experiment: Inhibition of COX activity in tissue extract; assay type: biochemical, C57BL/6 mice
How it was run: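 C57BL/6 mouse brain homogenate prepared on ice in 50 mM Tris pH 7.4 with 1 mM phenol and protease inhibitors. 20 µg homogenate preincubated with test compound or vehicle. 150 µM arachidonic acid added at 37°C. Stopped after 5 min by acidifying to pH 2.5 with formic acid and chilling. Prostanoids extracted with ethyl acetate/hexane (7:1). PGE2 and 6-keto-PGF1α quantified by GC-MS/MS.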

[8] = in vivo

SMILES: CCCCC/C=C\C/C=C\C/C=C\C/C=C\CCCC(=O)Nc1ccc(O)cc1 [AM404, N-arachidonoylaminophenol]
- antinociception [1]: Antinociception was observed

SMILES: Cc1c(N(C)CS(=O)(=O)[O-])c(=O)n(-c2ccccc2)n1C.[Na+] [compound 1, sodium N-(2,3-dimethyl-5-oxo-1-phenyl-3-pyrazolin-4-yl)-N-methylaminomethanesulphonate]
- time detectable in the serum ([2]; following intravenous administration): about 15 min
- detectability in the serum after oral intake ([2]; oral intake): not detectable
- activity against COX-2 [3]: approximately 12 µg ml^−1
- activity against COX-2 [4]: ~21 µg/mL

SMILES: CNc1c(C)n(C)n(-c2ccccc2)c1=O [compound 2, 4-methylaminoantipyrine]
- concentration in the cerebrospinal fluid [5]: 5000 to 30000 ng/mL
- bioavailability ([2]; after oral administration of dipyrone): 85%
- average elimination half-life (t1/2) [2]: 2.6 to 3.5 h
- tmax ([2]; time to maximal systemic concentrations): 1.2 to 2.0 h

SMILES: Cc1c(N)c(=O)n(-c2ccccc2)n1C [compound 3, 4-aminoantipyrine]
- concentration in the cerebrospinal fluid [5]: 1000 to 7000 ng/mL

SMILES: CCCCC/C=C\C/C=C\C/C=C\C/C=C\CCCC(=O)N(C)c1c(C)n(C)n(-c2ccccc2)c1=O [compound 5, (5Z,8Z,11Z,14Z)-Icosa-5,8,11,14-tetraenoic acid (1,5-dimethyl-3-oxo-2-phenyl-2,3-dihydro-1H-pyrazol-4-yl)-methyl-amide]
- formation in brain of FAAH−/− mice as compared to wild type mice (dipyrone for 5 days): less than 2%
- amount in mouse brain cell homogenates (representative chromatogram, Figure 9 B): 2.4 pg/sample
- formation of PGE2 [6]: did not observe any formation of PGE2
- lowering of IC50 by the FAAH inhibitor URB532 ([7]; inhibition of PGE2 formation in mouse brain homogenates): more than 200 fold

SMILES: CCCCC/C=C\C/C=C\C/C=C\C/C=C\CCCC(=O)Nc1c(C)n(C)n(-c2ccccc2)c1=O [compound 6, (5Z,8Z,11Z,14Z)-Icosa-5,8,11,14-tetraenoic acid (1,5-dimethyl-3-oxo-2-phenyl-2,3-dihydro-1H-pyrazol-4-yl)-amide]
- amount in mouse brain cell homogenates ([8]; C57BL/6, mouse): 39 pg/sample
- formation in brain of FAAH−/− mice as compared to wild type mice ([8]; FAAH−/− knockout compared with wild type (C57BL/6), mouse, 5 days): about 6%
- effect on PGE2 formation ([7]; brain homogenates, concentration range 100 nM to 100 µM): no effect
